The record followed here is article PMC11371828 (Nature Communications, 2024).

“Also recorded” adds a separate entry of the source. Where no end group is shown, it is not given here. MBP = maltose binding protein (fused N-terminally to the peptide)

First the molecules themselves.
B1: IKKβ(1-669) EE, 6xHis tag removed (enzyme, human, UniProt O14920 1-669, looked up)
chain: MSWSPSLTTQTCGAWEMKERLGTGGFGNVIRWHNQETGEQIAIKQCRQELSPRNRERWCLEIQIMRRLTHPNVVAARDVPEGMQNLAPNDLPLLAMEYCQGGDLRKYLNQFENCCGLREGAILTLLSDIASALRYLHENRIIHRDLKPENIVLQQGEQRLIHKIIDLGYAKELDQGELCTEFVGTLQYLAPELLEQQKYTVTVDYWSFGTLAFECITGFRPFLPNWQPVQWHSKVRQKSEVDIVVSEDLNGTVKFSSSLPYPNNLNSVLAERLEKWLQLMLMWHPRQRGTDPTYGPNGCFKALDDILNLKLVHILNMVTGTIHTYPVTEDESLQSLKARIQQDTGIPEEDQELLQEAGLALIPDKPATQCISDGKLNEGHTLDMDLVFLFDNSKITYETQISPRPQPESVSCILQEPKRNLAFFQLRKVWGQVWHSIQTLKEDCNRLQQGQRAAMMNLLRNNSCLSKMKNSMASMSQQLKAKLDFFKTSIQIDLEKYSEQTEFGITSDKLLLAWREMEQAVELCGRENEVKLLVERMMALQTDIVDLQRSPMGRKQGGTLDDLEEQARELYRRLREKPRDQRTEGDSQEMVRLLLQAIQSFEKKVRVIYTQLSKTVVCKQKALELLPKVEEVVSLMNEDEKTVVRLQEKRQKELWNLLKIACSKVRGPV

The target of data set [1] is T1, IKKα(10-667) EE homodimer (Homo sapiens, UniProt O15111, S176E/S180E).
T1 sequence (O15111 10-667 S176E/S180E): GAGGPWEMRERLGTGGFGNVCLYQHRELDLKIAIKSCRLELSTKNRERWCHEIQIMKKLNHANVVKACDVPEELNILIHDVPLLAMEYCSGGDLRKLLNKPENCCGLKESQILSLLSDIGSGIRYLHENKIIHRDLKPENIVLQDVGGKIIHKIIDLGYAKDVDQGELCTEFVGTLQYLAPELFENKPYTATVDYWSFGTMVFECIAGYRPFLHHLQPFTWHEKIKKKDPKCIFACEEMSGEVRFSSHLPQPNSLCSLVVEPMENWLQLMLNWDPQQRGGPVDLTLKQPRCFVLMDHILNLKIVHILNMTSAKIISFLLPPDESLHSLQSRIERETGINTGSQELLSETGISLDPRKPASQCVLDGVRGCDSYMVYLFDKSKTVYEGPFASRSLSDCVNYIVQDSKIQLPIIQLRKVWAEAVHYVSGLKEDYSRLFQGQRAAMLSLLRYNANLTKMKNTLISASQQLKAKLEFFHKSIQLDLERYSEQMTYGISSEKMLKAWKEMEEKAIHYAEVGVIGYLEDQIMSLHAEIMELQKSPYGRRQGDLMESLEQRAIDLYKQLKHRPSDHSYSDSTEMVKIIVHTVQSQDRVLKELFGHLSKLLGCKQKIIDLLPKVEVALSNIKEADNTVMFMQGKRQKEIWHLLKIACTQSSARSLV
Description: ITC of synthetic YDDΦxΦ peptides with IKKα homodimer. The class given is binding. The conditions noted are these: for ITC binding to IKKα, in words: 25 °C, titration of the IKKα homodimer with synthetic peptide. A digest of the protocol: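 IKKα(10-667) EE was expressed in Sf21 insect cells and purified by Ni-NTA affinity. It was then dialyzed overnight at 4 °C against ITC buffer (20 mM HEPES pH 8.0, 150 mM NaCl, 1 mM TCEP), which was used for all titrations unless otherwise stated.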

Data set [2] relates to IKKα/β heterodimer (6xHis-IKKβ(1-669) EE, Strep-IKKα(10-667) EE). Description: MBP-pulldown with purified IKKα/β heterodimer. The class given is binding. The conditions noted are these: MBP-IκBα pep(s) vs MBP negative control, Coomassie. A digest of the protocol:
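Heterodimer co-expressed in Sf21 insect cells, purified on Strep-Tactin then Ni-NTA, pre-incubated with 1 mM ATP, MgCl2, β-glycerophosphate, NaF and orthovanadate for 1 h on ice, then gel-filtered in Tris pH 8.0 buffer. MBP-fusion baits expressed in E. coli BL21(DE3), captured on amylose resin. Binding in 20 mM Tris pH 8.0, 150 mM NaCl, 2 mM DTT. Bound proteins Coomassie-stained.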

The data set “crystal structure” concerns the molecule itself. Description: crystal structure.
For data set [3], the target named is T2, 6xHis-IKKβ(1-669) EE (human, UniProt O14920 1-669, S177E | S181E).
T2 sequence (looked up): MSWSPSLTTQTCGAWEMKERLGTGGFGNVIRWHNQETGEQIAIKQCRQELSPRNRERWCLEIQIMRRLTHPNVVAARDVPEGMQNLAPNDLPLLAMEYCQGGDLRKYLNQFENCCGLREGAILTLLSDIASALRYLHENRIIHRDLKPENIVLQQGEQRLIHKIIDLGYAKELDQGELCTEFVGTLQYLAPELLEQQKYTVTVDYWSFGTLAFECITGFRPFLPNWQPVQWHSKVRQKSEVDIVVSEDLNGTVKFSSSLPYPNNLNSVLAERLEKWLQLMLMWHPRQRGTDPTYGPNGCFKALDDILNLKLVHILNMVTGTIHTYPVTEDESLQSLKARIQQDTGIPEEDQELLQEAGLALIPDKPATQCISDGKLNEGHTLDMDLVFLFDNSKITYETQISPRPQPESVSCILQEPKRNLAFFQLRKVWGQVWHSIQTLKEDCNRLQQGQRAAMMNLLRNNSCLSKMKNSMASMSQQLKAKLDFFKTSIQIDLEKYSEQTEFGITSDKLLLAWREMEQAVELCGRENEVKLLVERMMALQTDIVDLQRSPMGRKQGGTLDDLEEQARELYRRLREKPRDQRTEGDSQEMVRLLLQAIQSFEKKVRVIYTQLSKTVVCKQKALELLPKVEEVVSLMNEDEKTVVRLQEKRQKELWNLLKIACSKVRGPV
Put plainly: pull-down.

For data set [4], the system named is MEF cells KO for IκBα, IκBβ, IκBε. Put plainly: In cellulo degradation of retro-transduced IκBα proteins after TNFα. The class given is cell-based, mouse. The following applies: retro-transduced IκBα constructs, TNFα 20 ng/ml, compared with wt IκBα. The procedure, abridged: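 Retroviruses came from Phoenix-eco cells (5 × 10^6) transfected with 6 μg pBABE-IκBα plasmid; empty vector was the control. Medium was changed at 6 h and the virus-containing medium collected at 48 h, filtered, and used to infect the MEFs.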

In data set [5] the target is T2, 6xHis-IKKβ(1-669) EE. Put plainly: pull-down. The source holds these as a separate data set.
In data set [6] the target is T3, IKKα(10-667) EE, 6xHis tag removed (UniProt O15111 10-667, S176E | S180E).
T3 sequence (looked up): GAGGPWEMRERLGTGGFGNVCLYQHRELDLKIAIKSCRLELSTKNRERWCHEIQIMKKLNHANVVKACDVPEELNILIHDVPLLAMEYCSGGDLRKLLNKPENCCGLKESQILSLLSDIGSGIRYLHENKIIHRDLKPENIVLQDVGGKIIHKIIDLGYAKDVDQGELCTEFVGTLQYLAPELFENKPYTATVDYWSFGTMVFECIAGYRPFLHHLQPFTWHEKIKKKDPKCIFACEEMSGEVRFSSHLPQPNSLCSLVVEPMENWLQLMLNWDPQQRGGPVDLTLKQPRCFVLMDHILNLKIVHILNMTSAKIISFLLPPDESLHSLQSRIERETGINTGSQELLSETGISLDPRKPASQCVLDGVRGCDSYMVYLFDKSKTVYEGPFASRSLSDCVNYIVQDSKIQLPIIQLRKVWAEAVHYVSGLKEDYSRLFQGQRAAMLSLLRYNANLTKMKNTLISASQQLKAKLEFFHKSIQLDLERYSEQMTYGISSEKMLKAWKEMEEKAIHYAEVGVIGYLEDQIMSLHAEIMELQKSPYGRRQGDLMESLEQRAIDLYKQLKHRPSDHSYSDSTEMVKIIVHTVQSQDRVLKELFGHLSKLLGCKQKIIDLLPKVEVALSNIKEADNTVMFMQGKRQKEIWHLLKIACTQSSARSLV
Description: ITC.

Data set [7] deals with T2, 6xHis-IKKβ(1-669) EE. Description: cross-linking.
Data set [8] has as its target B1. Description: ITC.

As for “EFTEDELPYDDLVFGGQRLTL-NH2 [IκBα pep C308L]”, binding in data set [1] was put at a Kd of 0.42 µM.

On to EFTEDELPpYDDLVFGGQRLTL [pY-IκBα pep], for which, in data set [1], the “ITC binding to IKKα, in words” value is reported as “too weak to allow for accurate thermodynamic analysis; also recorded: absence of interaction”.

As for “IκBα pep(s): 17 amino acid peptide, residues 301-317 of IκBα, fused to MBP ({MBP}-DELPYDDCVFGGQRLTL)”, the “binding of the IKKα/β heterodimer in MBP-pulldown, in words” value in data set [2] is given as “specifically binds”.

LSSANSLYDDIECFLMELEQPA [IRF7 pep]: the “ITC binding to IKKα, in words” value in [1] is on record as “too weak to allow for accurate thermodynamic analysis; also recorded: binds with weak affinity to IKKα”.

Regarding B1, in the data set “crystal structure”, the binding result is listed as “binds”.

B2: MBP-IκBα full length (natural protein, human, UniProt P25963 1-317, looked up)
chain: MFQAAERPQEWAMEGPRDGLKKERLLDDRHDSGLDSMKDEEYEQMVKELQEIRLEPQEVPRGSEPWKQQLTEDGDSFLHLAIIHEEKALTMEVIRQVKGDLAFLNFQNNLQQTPLHLAVITNQPEIAEALLGAGCDPELRDFRGNTPLHLACEQGCLASVGVLTQSCTTPHLHSILKATNYNGHTCLHLASIHGYLGIVELLVSLGADVNAQEPCNGRTALHLAVDLQNPDLVSLLLKCGADVNRVTYQGYSPYQLTWGRPSTRIQQQLGQLTLENLQMLPESEDEESYDTESEFTEFTEDELPYDDCVFGGQRLTL
With B2, the binding result with 6xHis-IKKβ(1-669) EE [3] was “binds”.

B3: IkBa C308F (protein, UniProt P25963 1-317, looked up, variant C308F)
NF-kappa-B inhibitor alpha: MFQAAERPQEWAMEGPRDGLKKERLLDDRHDSGLDSMKDEEYEQMVKELQEIRLEPQEVPRGSEPWKQQLTEDGDSFLHLAIIHEEKALTMEVIRQVKGDLAFLNFQNNLQQTPLHLAVITNQPEIAEALLGAGCDPELRDFRGNTPLHLACEQGCLASVGVLTQSCTTPHLHSILKATNYNGHTCLHLASIHGYLGIVELLVSLGADVNAQEPCNGRTALHLAVDLQNPDLVSLLLKCGADVNRVTYQGYSPYQLTWGRPSTRIQQQLGQLTLENLQMLPESEDEESYDTESEFTEFTEDELPYDDFVFGGQRLTL
Take B3: the “IκBα degradation after TNFα stimulation, in words” value in [4] is “slightly faster compared to that of the wt IκBα protein”.

B4: MBP-IκBα pep(s) C308F (peptide, UniProt P25963 301-317, looked up)
chain: DELPYDDFVFGGQRLTL
In the case of B4, the binding result with 6xHis-IKKβ(1-669) EE [5] was “binds”.

B5: MBP-IκBα pep(s) C308L (peptide, UniProt P25963 301-317, looked up)
chain: DELPYDDLVFGGQRLTL
For B5, the binding result with 6xHis-IKKβ(1-669) EE [5] is reported as “binds”.

B6: MBP-IκBα(73-317) (domain or fragment, human, UniProt P25963 73-317, looked up)
chain: DGDSFLHLAIIHEEKALTMEVIRQVKGDLAFLNFQNNLQQTPLHLAVITNQPEIAEALLGAGCDPELRDFRGNTPLHLACEQGCLASVGVLTQSCTTPHLHSILKATNYNGHTCLHLASIHGYLGIVELLVSLGADVNAQEPCNGRTALHLAVDLQNPDLVSLLLKCGADVNRVTYQGYSPYQLTWGRPSTRIQQQLGQLTLENLQMLPESEDEESYDTESEFTEFTEDELPYDDCVFGGQRLTL
On to B6, for which the binding result in the data set with 6xHis-IKKβ(1-669) EE [5] was “binds”.

B7: p100 pep (synthetic, residues 8-29 of p100) (peptide)
peptide: GLDGIIEYDDFKLNSSIVEPKE
On to B7, for which, in [6], the dissociation constant Kd is approximately 12 µM, the dH is approximately -13.4 kcal/mol and the “stoichiometry N” value was 0.6.

B8: C308L/R314K IκBα pep (synthetic) (peptide)
peptide: EFTEDELPYDDLVFGGQKLTL-NH2
As for B8, the binding result in the data set with 6xHis-IKKβ(1-669) EE [7] was “binds”.

B9: IκBα pep (synthetic, residues 297-317 of IκBα) (peptide)
peptide: EFTEDELPYDDCVFGGQRLTL
Consider B9, for which, in data set [6], binding was put at a Kd of 7.7 µM, the dH is -14.2 kcal/mol and the “stoichiometry N” value was determined as 0.63. For the same molecule, in data set [8], the dissociation constant (Kd) was determined as 40 µM, the dH is -16.3 kcal/mol and the “stoichiometry N” value is 0.63.

B10: C308L IκBα pep (synthetic) (peptide)
peptide: EFTEDELPYDDLVFGGQRLTL-NH2
In the case of B10, in data set [8], binding was characterised by a dissociation constant (Kd) of 2.4 µM, the dH is -11.5 kcal/mol and the “stoichiometry N” value came out at 0.66.
